Experimental data taken from ChEMBL document CHEMBL1124066, “Renin inhibitors containing psi[CH2O] pseudopeptide inserts” (J Med Chem, 1988).
*1 amine or outer side, *2 acyl side, *3 side chain or, on linkers, in order; H or OH if unused. Where a SMILES comes first, the peptide text is derived from it. [ ]: non-standard residue; d: D form. The star is where a group is joined. X1 = O=C([C@H](Cc1ccccc1)OC[C@@H]1CCCN1[*:1])[*:2]; X2 = CC(CN[*:1])CC(N)C(O)CC(=O)[*:2]; NHCH2(2-pyridyl) = c1ccc(CN*)nc1; Boc = CC(C)(C)OC(=O)*; For = O=C*

What was measured:
[1] = molecular target: T1, Renin (Homo sapiens, UniProt P00797); assay: Inhibition of Human plasma renin; type: cell-free
T1 sequence (P00797 whole entry): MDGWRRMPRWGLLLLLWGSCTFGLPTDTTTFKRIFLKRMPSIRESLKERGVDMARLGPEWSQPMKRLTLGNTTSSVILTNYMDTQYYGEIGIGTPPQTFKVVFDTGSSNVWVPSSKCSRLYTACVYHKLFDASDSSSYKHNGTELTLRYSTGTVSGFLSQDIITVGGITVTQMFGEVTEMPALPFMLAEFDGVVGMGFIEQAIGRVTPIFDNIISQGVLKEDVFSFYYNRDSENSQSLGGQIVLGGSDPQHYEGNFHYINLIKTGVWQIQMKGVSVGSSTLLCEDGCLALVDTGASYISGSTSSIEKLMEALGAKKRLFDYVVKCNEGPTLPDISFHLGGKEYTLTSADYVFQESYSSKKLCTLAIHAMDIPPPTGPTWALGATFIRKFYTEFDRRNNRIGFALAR
Procedure, shortened: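 Lyophilized human plasma containing 0.1% EDTA was used for angiotensin I generation with phenylmethanesulfonyl fluoride and maleate buffer pH 6.0. Inhibitor was added in a 1% Tween 80/water vehicle, followed by 90 min at 37 °C. Angiotensin I was measured by radioimmunoassay. Percent inhibition was taken against control tubes. IC50 was estimated graphically from 3-4 inhibitor concentrations on a semilog plot.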

[2] = molecular target: Chymotrypsinogen A (Bos taurus) (UniProt P00766); assay: % compound remaining at 60 min in presence of degradative […] (in vitro)
Procedure, shortened: (§1)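 Enzyme stocks were made in 50 mM Tris-HCl pH 7.5 (stock chymotrypsin 25 units/mL; elastase and carboxypeptidase Y 50 units/mL). Peptide at 0.8 mg/mL in 10% DMSO/Tris received 5 µL enzyme per 0.25 mL and was incubated at 37 °C for 0 or 60 min, then quenched with HPLC solvent B. Reverse-phase HPLC used an acetonitrile gradient. The 204 nm peak height was compared with the 0-min control. Incubations were run in triplicate, each assayed in duplicate.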

[3] = % compound remaining at 60 min in presence of degradative enzyme carboxypeptidase Y (in vitro); procedure, shortened: as §1
[4] = species on record: Homo sapiens; assay: % compound remaining at 60 min in presence of degradative enzyme elastase (in vitro); type: functional; procedure, shortened: as §1

Compound | IC50 [1] [µM] | other results
CC[C@H](C)[C@H](NC(=O)CC(O)C(N)CC(C)CNC(=O)[C@H](Cc1cnc[nH]1)NC(=O)[C@H](Cc1ccccc1)OC[C@@H]1CCCN1C(=O)[C@H](Cc1cn(C=O)c2ccccc12)NC(=O)OC(C)(C)C)C(=O)N[C@@H](Cc1ccccc1)C(=O)OC (stereo not given in full) (Boc-W(For)[X1]H[X2]IF-OMe) | 1000 | –
CC[C@H](C)[C@H](NC(=O)CC(O)C(N)CC(C)CNC(=O)[C@H](Cc1c[nH]cn1)NC(=O)[C@H](Cc1ccccc1)OC[C@@H]1CCCN1C(=O)[C@H](Cc1c[nH]cn1)NC(=O)OC(C)(C)C)C(=O)NCc1ccccn1 (stereo not given in full) | 100 | –
CC[C@H](C)[C@H](NC(=O)[C@H](C)OC[C@H](CC(C)C)NC(=O)[C@H](Cc1cnc[nH]1)NC(=O)[C@H](Cc1ccccc1)NC(=O)[C@@H]1CCCN1C(=O)[C@H](Cc1cnc[nH]1)NC(=O)[C@@H]1CCCN1)C(=O)N[C@@H](Cc1cnc[nH]1)C(=O)N[C@H](CCCCN)C(=O)O | 18 | –
CC(C)[C@H](NC(=O)[C@H](Cc1ccccc1)NC(=O)[C@H](Cc1ccccc1)NC(=O)[C@H](Cc1ccccc1)NC(=O)[C@H](Cc1c[nH]cn1)NC(=O)[C@H](Cc1ccccc1)NC(=O)[C@@H]1CCCN1C(=O)[C@H](Cc1c[nH]cn1)NC(=O)[C@@H]1CCCN1)C(=O)N[C@@H](Cc1ccc(O)cc1)C(=O)N[C@@H](CCCCN)C(=O)O [RIP] (H-PHPFHFFFVYK-OH) | 7 | Remaining [2]: 3%; Remaining [3]: 2%
CC(C)[C@H](NC(=O)[C@H](Cc1ccccc1)NC(=O)[C@H](Cc1ccccc1)NC(=O)[C@H](Cc1c[nH]cn1)NC(=O)[C@H](Cc1ccccc1)NC(=O)[C@@H]1CCCN1C(=O)[C@H](Cc1c[nH]cn1)NC(=O)[C@@H]1CCCN1)C(=O)N[C@@H](Cc1ccc(O)cc1)C(=O)N[C@@H](CCCCN)C(=O)O [RIP] (H-PHPFHFFVYK-OH) | – | Remaining [4]: 13%
CC[C@H](C)[C@H](NC(=O)CC(O)C(N)CC(C)CNC(=O)[C@H](Cc1c[nH]cn1)NC(=O)[C@H](Cc1ccccc1)OC[C@@H]1CCCN1C(=O)[C@H](Cc1c[nH]cn1)NC(=O)OC(C)(C)C)C(=O)N[C@@H](Cc1ccccc1)C(=O)OC (stereo not given in full) (Boc-H[X1]H[X2]IF-OMe) | 440 | –
CC[C@H](C)[C@H](NC(=O)CC(O)C(N)CC(C)CNC(=O)[C@H](Cc1cnc[nH]1)NC(=O)[C@H](Cc1ccccc1)NC(=O)[C@@H]1CCCN1C(=O)OC(C)(C)C)C(=O)NCc1ccccn1 (stereo not given in full) (Boc-PFH[X2]I-{NHCH2(2-pyridyl)}) | 4.1 | –
CC[C@H](C)[C@H](NC(=O)CC(O)C(N)CC(C)CNC(=O)[C@H](Cc1c[nH]cn1)NC(=O)[C@H](Cc1ccccc1)NC(=O)[C@@H]1CCCN1C(=O)OC(C)(C)C)C(=O)N[C@@H](Cc1ccccc1)C(=O)OC (stereo not given in full) (Boc-PFH[X2]IF-OMe) | 5.8 | –
CC[C@H](C)[C@H](NC(=O)CC(O)C(N)CC(C)CNC(=O)[C@H](Cc1cnc[nH]1)NC(=O)[C@H](Cc1ccccc1)OC[C@@H]1CCCN1C(=O)OC(C)(C)C)C(=O)N[C@@H](Cc1ccccc1)C(=O)OC (stereo not given in full) | 2500 | –
CC[C@H](C)[C@H](NC(=O)CC(O)C(N)CC(C)CNC(=O)[C@H](Cc1c[nH]cn1)NC(=O)[C@H](Cc1ccccc1)OC[C@@H]1CCCN1C(=O)[C@H](Cc1cn(C=O)c2ccccc12)NC(C)=O)C(=O)N[C@@H](Cc1ccccc1)C(=O)OC (stereo not given in full) (Ac-W(For)[X1]H[X2]IF-OMe) | 330 | –
CC[C@H](C)[C@H](NC(=O)CC(O)C(N)CC(C)CNC(=O)[C@H](Cc1cnc[nH]1)NC(=O)[C@H](Cc1ccccc1)OC[C@@H]1CCCN1C(=O)OC(C)(C)C)C(=O)NCc1ccccn1 (stereo not given in full) | 140 | –

The remaining compounds from weak to strong by IC50 [1], led by results:

IC50 [1] [µM] | Compound | other results
3 | CC[C@H](C)[C@H](NC(=O)[C@@H](NCC(O)[C@H](CC(C)C)NC(=O)[C@H](Cc1cnc[nH]1)NC(=O)[C@H](Cc1ccccc1)OC[C@@H]1CCCN1C(=O)[C@H](Cc1cnc[nH]1)NC(=O)OC(C)(C)C)C(C)C)C(=O)NCc1ccccn1 (stereo not given in full) | –
2.3 | CC[C@H](C)[C@H](NC(=O)[C@@H](NCC(O)[C@H](CC(C)C)NC(=O)[C@H](Cc1c[nH]cn1)NC(=O)[C@H](Cc1ccccc1)OC[C@@H]1CCCN1C(=O)OC(C)(C)C)C(C)C)C(=O)NCc1ccccn1 (stereo not given in full) | –
1.8 | CC[C@H](C)[C@H](NC(=O)[C@H](CC(C)C)OC[C@H](CC(C)C)NC(=O)[C@H](Cc1cnc[nH]1)NC(=O)[C@H](Cc1ccccc1)NC(=O)[C@@H]1CCCN1C(=O)[C@H](Cc1cnc[nH]1)NC(=O)[C@@H]1CCCN1)C(=O)N[C@@H](Cc1cnc[nH]1)C(=O)N[C@H](CCCCN)C(=O)O | –
1.7 | CC[C@H](C)[C@H](NC(=O)[C@@H](OC[C@H](CC(C)C)NC(=O)[C@H](Cc1c[nH]cn1)NC(=O)[C@H](Cc1ccccc1)NC(=O)[C@@H]1CCCN1C(=O)[C@H](Cc1c[nH]cn1)NC(=O)[C@@H]1CCCN1)C(C)C)C(=O)N[C@@H](Cc1c[nH]cn1)C(=O)N[C@H](CCCCN)C(=O)O | –
1.6 | CC[C@H](C)[C@H](NC(=O)[C@@H](NCC(O)[C@H](CC(C)C)NC(=O)[C@H](Cc1c[nH]cn1)NC(=O)[C@H](Cc1ccccc1)OC[C@@H]1CCCN1C(=O)[C@H](Cc1ccccc1)NC(=O)OC(C)(C)C)C(C)C)C(=O)NCc1ccccn1 (stereo not given in full) | –
0.36 | CC[C@H](C)[C@H](NC(=O)[C@@H](NCC(O)[C@H](CC(C)C)NC(=O)[C@H](Cc1cnc[nH]1)NC(=O)[C@H](Cc1ccccc1)NC(=O)[C@@H]1CCCN1C(=O)OC(C)(C)C)C(C)C)C(=O)NCc1ccccn1 (stereo not given in full) | –
0.05 | CC[C@H](C)[C@H](NC(=O)[C@@H](NC[C@H](CC(C)C)NC(=O)[C@H](Cc1c[nH]cn1)NC(=O)[C@H](Cc1ccccc1)NC(=O)[C@@H]1CCCN1C(=O)[C@H](Cc1c[nH]cn1)NC(=O)[C@@H]1CCCN1)C(C)C)C(=O)N[C@@H](Cc1c[nH]cn1)C(=O)N[C@H](CCCCN)C(=O)O | –
